Values belong to the compound of their own block, whether it stands above or below them. Activity calls are given as the source filed them. The rule behind the calls is not given here.
Tests used:
[1] = Prodrug conversion in pH 7.4 buffer assessed as riluzole formation by measuring compound half life; format: physicochemical
Method in brief: (§1)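 Each prodrug was incubated in pH 7.4 buffer, fresh rat serum, simulated gastric fluid or simulated intestinal fluid. Prodrug disappearance was followed for up to 2-4 h to derive a half-life in hours.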

[2] = Prodrug conversion in rat serum assessed as riluzole formation by measuring compound half life; format: ADME, cell-free; method in brief: as §1
[3] = Prodrug conversion in simulated gastric fluid assessed as riluzole formation by measuring compound half life at 0.01 mg/ml by LC/MS analysis; format: ADME; conditions: simulated gi fluid; method in brief: as §1
[4] = Prodrug conversion in simulated intestinal fluid assessed as riluzole formation by measuring compound half life at 0.01 mg/ml by LC/MS analysis; format: ADME; conditions: simulated gi fluid; method in brief: as §1
Homo sapiens [5] = experiment: Antitumor activity against human C8161 cells xenografted in mouse assessed as tumor growth inhibition at 7.5 mg/kg, po administered once daily via gavage for 21 days measured at 7 days interval during compound dosing; format: functional, organism-based
Method in brief: (§2)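 Nude mice were inoculated in the flank with 10^6 human C8161 melanoma cells. When tumors reached 40 mm3, the mice were randomized into groups of similar tumor volume. Vehicle was DMSO. Dosing was daily by oral gavage for 21 days, and tumor growth was followed.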

[6] = Prodrug conversion in human liver microsomes assessed as riluzole formation by measuring half life; format: ADME, microsome
Method in brief: (§3)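 Prodrug stability was tested in human, mouse, rat and dog liver microsomes, and a half-life in minutes was reported.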

[7] = Prodrug conversion in mouse liver microsomes assessed as riluzole formation by measuring half life; format: ADME, microsome; method in brief: as §3
[8] = Prodrug conversion in rat liver microsomes assessed as riluzole formation by measuring half life; format: ADME, microsome; method in brief: as §3
[9] = Prodrug conversion in dog liver microsomes assessed as riluzole formation by measuring half life; format: ADME, Canis lupus familiaris, microsome; method in brief: as §3
[10] = Apparent permeability across apical to basolateral side in human Caco2 cells; format: ADME, cell-based; conditions: Caco-2
Method in brief: (§4)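 Bidirectional transport across Caco-2 monolayers was measured as Papp A-B and Papp B-A in nm/s. Efflux ratio was calculated as B-A over A-B.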

[11] = Apparent permeability across basolateral to apical side in human Caco2 cells; format: ADME, cell-based; conditions: Caco-2; method in brief: as §4
[12] = Efflux ratio of apparent permeability […] in human Caco2 cells; format: ADME, cell-based; conditions: Caco-2
CYP1A2 = target: T1, CYP1A2 (Homo sapiens, UniProt P05177); experiment: Inhibition of CYP1A2 (unknown origin) at 10 uM relative to control; format: ADME
T1 sequence (P05177 whole entry): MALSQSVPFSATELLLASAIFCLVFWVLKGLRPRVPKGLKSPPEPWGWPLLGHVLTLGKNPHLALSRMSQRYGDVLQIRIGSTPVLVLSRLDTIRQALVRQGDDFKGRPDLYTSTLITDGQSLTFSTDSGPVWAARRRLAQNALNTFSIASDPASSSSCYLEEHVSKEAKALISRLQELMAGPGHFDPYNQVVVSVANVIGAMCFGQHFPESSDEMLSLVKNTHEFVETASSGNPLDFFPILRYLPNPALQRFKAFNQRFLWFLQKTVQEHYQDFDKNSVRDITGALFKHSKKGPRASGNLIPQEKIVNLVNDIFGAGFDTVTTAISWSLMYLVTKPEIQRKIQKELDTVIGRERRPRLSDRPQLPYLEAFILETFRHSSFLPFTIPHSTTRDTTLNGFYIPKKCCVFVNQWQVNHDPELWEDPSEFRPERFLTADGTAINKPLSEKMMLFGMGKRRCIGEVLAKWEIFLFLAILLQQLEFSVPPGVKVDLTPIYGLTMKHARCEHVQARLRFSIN

CYP2D6 = CYP2D6 (Homo sapiens, UniProt P10635); experiment: Inhibition of CYP2D6 (unknown origin) at 10 uM relative to control; format: ADME
CYP3A4 [13] = target: T2, CYP3A4 (Homo sapiens, UniProt P08684); experiment: Inhibition of CYP3A4 (unknown origin) at 10 uM using testosterone as substrate relative to control; format: ADME; conditions: probe testosterone
CYP3A4 [14] = target: T2, CYP3A4; experiment: Inhibition of CYP3A4 (unknown origin) at 10 uM using midazolam as substrate relative to control; format: ADME; conditions: probe midazolam
Rattus norvegicus [15] = experiment: Cmax in Sprague-Dawley rat assessed as riluzole level at 2.8 mg/kg, iv measured up to 8 hrs; format: ADME, organism-based; set-up: dose 2.8 mg/kg, route intravenous; conditions: in vivo
Rattus norvegicus [16] = experiment: Tmax in Sprague-Dawley rat assessed as riluzole level at 2.8 mg/kg, iv measured up to 8 hrs; format: ADME, organism-based; conditions: in vivo
Rattus norvegicus [17] = experiment: Half life in Sprague-Dawley rat assessed as riluzole level at 2.8 mg/kg, iv measured up to 8 hrs; format: ADME, organism-based; conditions: in vivo
Rattus norvegicus [18] = experiment: AUClast in Sprague-Dawley rat assessed as riluzole level at 2.8 mg/kg, iv measured up to 8 hrs; format: ADME, organism-based; set-up: time < 8 hr, dose 2.8 mg/kg, route intravenous; conditions: in vivo
[19] = Cmax in Sprague-Dawley rat at 2.8 mg/kg, iv; format: ADME, organism-based; set-up: dose 2.8 mg/kg, route intravenous; conditions: in vivo
[20] = Tmax in Sprague-Dawley rat at 2.8 mg/kg, iv; format: ADME, organism-based; conditions: in vivo
Rattus norvegicus [21] = experiment: Cmax in Sprague-Dawley rat assessed as riluzole level at 14.6 mg/kg, po measured up to 8 hrs; format: ADME, organism-based; set-up: dose 14.6 mg/kg, route oral; conditions: in vivo
Method in brief: (§5)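 Male Sprague-Dawley rats received a single oral dose. Plasma prodrug and riluzole levels were monitored up to eight hours after dosing.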

Rattus norvegicus [22] = experiment: Tmax in Sprague-Dawley rat assessed as riluzole level at 14.6 mg/kg, po measured up to 8 hrs; format: ADME, organism-based; conditions: in vivo; method in brief: as §5
Rattus norvegicus [23] = experiment: Oral bioavailability in Sprague-Dawley rat at 14.6 mg/kg; format: ADME, organism-based; conditions: in vivo; method in brief: as §5
Rattus norvegicus [24] = experiment: AUClast in Sprague-Dawley rat assessed as riluzole level at 14.6 mg/kg, po measured up to 8 hrs; format: ADME, organism-based; set-up: time < 8 hr, dose 14.6 mg/kg, route oral; conditions: in vivo; method in brief: as §5
Homo sapiens [25] = experiment: Antitumor activity against human C8161 cells xenografted in mouse assessed as tumor growth inhibition at 4.9 to 14.8 mg/kg, po administered once daily via gavage for 21 days measured at 7 days interval during compound dosing; format: functional, organism-based; method in brief: as §2
[26] = Prodrug conversion in mouse plasma xenografted with human C8161 cells assessed as riluzole formation at 4.9 to 14.8 mg/kg, po administered via gavage measured 2 hrs post dose; format: ADME, organism-based; conditions: in vivo
Method in brief: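 In C8161 xenograft-bearing nude mice given daily oral gavage doses, plasma was sampled from selected animals 2 hours post dosing to check riluzole exposure.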

T2 sequence (P08684 whole entry): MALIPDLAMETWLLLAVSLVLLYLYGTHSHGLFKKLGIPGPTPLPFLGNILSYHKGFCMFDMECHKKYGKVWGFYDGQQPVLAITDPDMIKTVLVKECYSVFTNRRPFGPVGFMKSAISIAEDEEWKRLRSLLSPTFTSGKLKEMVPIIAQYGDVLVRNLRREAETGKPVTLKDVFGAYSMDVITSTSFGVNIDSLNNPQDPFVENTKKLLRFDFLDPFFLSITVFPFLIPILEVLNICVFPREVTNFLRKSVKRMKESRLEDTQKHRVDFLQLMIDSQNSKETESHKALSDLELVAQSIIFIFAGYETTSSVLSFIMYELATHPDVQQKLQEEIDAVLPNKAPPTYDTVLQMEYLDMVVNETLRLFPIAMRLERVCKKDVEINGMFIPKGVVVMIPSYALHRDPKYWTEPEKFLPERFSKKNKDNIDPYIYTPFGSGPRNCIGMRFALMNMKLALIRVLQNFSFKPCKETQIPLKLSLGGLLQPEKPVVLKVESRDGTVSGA
Sequence of CYP2D6 (P10635 whole entry): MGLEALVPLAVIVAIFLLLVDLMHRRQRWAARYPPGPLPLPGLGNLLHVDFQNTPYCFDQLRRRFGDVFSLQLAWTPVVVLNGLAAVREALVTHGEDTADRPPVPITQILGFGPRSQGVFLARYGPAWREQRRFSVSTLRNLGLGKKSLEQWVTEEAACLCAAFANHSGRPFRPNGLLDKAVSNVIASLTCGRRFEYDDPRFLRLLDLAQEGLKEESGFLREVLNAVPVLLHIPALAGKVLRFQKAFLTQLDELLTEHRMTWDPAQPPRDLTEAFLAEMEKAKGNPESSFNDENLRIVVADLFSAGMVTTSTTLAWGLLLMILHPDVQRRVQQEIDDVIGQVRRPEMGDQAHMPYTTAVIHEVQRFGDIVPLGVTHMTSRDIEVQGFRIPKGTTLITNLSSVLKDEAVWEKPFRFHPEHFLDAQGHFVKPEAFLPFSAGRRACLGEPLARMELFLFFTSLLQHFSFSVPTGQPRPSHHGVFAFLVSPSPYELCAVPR

SMILES: Nc1nc2ccc(OC(F)(F)F)cc2s1
- TGI (Homo sapiens [5]): Active

SMILES: CC(C)NCC(=O)N(C)CC(=O)Nc1nc2ccc(OC(F)(F)F)cc2s1
- t1/2 [1]: > 24 h
- t1/2 [2]: > 2 h
- t1/2 [3]: > 4 h
- t1/2 [4]: > 4 h

SMILES: CN(CC(=O)Nc1nc2ccc(OC(F)(F)F)cc2s1)C(=O)CNC(C)(C)C
- t1/2 [1]: > 24 h
- t1/2 [2]: > 2 h
- t1/2 [3]: > 4 h
- t1/2 [4]: > 4 h
- t1/2 [6]: > 1 h
- t1/2 [7]: > 1 h
- t1/2 [8]: > 1 h
- t1/2 [9]: > 1 h
- Papp A→B [10]: 1.38 ×10⁻⁶ cm/s
- Papp B→A [11]: 2.41 ×10⁻⁶ cm/s
- efflux ratio [12]: 1.7
- inhibition at 10 µM (CYP1A2): < 10%
- inhibition at 10 µM (CYP2D6): < 10%
- inhibition at 10 µM (CYP3A4 [13]): < 10%
- inhibition at 10 µM (CYP3A4 [14]): < 10%
- Cmax (Rattus norvegicus [15]): 187 ng/mL
- Tmax (Rattus norvegicus [16]): 0.78 h
- t1/2 (Rattus norvegicus [17]): 7.83 h
- AUClast (Rattus norvegicus [18]): 1137 ng·h/mL
- Cmax [19]: 1730 ng/mL
- Tmax [20]: 0 h
- Cmax (Rattus norvegicus [21]): 1587 ng/mL
- Tmax (Rattus norvegicus [22]): 8 h
- F (Rattus norvegicus [23]): 70%
- AUClast (Rattus norvegicus [24]): 20518 ng·h/mL
- TGI (Homo sapiens [25]): Active
- Drug metabolism [26]: Metabolite_Detected

SMILES: CN(CC(=O)Nc1nc2ccc(OC(F)(F)F)cc2s1)C(=O)CN
- t1/2 [1]: < 0.1 h
- t1/2 [2]: < 0.1 h

SMILES: CC(C)(NC(=O)CN)C(=O)Nc1nc2ccc(OC(F)(F)F)cc2s1
- t1/2 [2]: 2 h
- t1/2 [3]: > 4 h
- t1/2 [4]: < 1 h

SMILES: CC(C)(C)NCC(=O)N1CCC[C@@H]1C(=O)Nc1nc2ccc(OC(F)(F)F)cc2s1
- t1/2 [1]: > 24 h
- t1/2 [2]: > 2 h

SMILES: CC(C)(C)NCC(=O)NC(C)(C)C(=O)Nc1nc2ccc(OC(F)(F)F)cc2s1
- t1/2 [1]: > 2 h
- t1/2 [2]: > 2 h
- t1/2 [3]: > 4 h
- t1/2 [4]: > 4 h

Next, values leading:

- t1/2 [1]: < 0.1 h
- t1/2 [2]: < 0.1 h
- t1/2 [3]: > 4 h
- t1/2 [4]: < 1 h
SMILES: CNCC(=O)N(C)CC(=O)Nc1nc2ccc(OC(F)(F)F)cc2s1

- t1/2 [1]: 0.2 h
- t1/2 [2]: 0.25 h
- t1/2 [3]: 2.5 h
- t1/2 [4]: < 1 h
SMILES: NCC(=O)N1CCC[C@@H]1C(=O)Nc1nc2ccc(OC(F)(F)F)cc2s1

- t1/2 [1]: < 0.25 h
- t1/2 [2]: < 0.25 h
- t1/2 [3]: > 4 h
- t1/2 [4]: < 1 h
SMILES: CCNCC(=O)N(C)CC(=O)Nc1nc2ccc(OC(F)(F)F)cc2s1
